For assay [1], the species on record is Homo sapiens. The assay is described as follows: In vitro inhibitory concentration against thrombin-induced platelet aggregation in human platelet-rich plasma in presence of thrombin at 0.30 IU/mL. The format is functional. The method, boiled down:
(§1)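 Healthy drug-free donors' venous blood centrifuged 800 rpm 8 min RT; PRP diluted with PPP to 2 × 10⁸ platelets/mL, one donor per series. PRP stirred (1100 rpm) with compound 0.05-1 mM ≥4 min, then bovine thrombin added at 37 °C; light transmittance recorded 4 min, PPP = 100%, PRP = 0%. Studies finished within 1 h of collection.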

For assay [2], the species on record is Rattus norvegicus. The assay is described as follows: Maximal relaxing effect of compound in isolated rat aortic rings precontracted with 1 uM phenylephrine at 100 uM concentration. The format is functional, Aorta. The method, boiled down:
(§2)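 Thoracic aorta of adult male Wistar rats cut into 2 mm rings, one with intact and one with mechanically removed endothelium. Superfused 1 mL/min with modified Tyrode-type buffer, 37 °C, pH 7.44, carbogen; basal tension 2 g, isometric force. Endothelium checked with 1 µM carbachol against 1 µM phenylephrine. Compounds added 30 min after perfusion, on phenylephrine tone; some rings pretreated with 300 µM L-NAME. Mean ± SEM.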

The species entered for assay [3] is Homo sapiens. The assay is described as follows: In vitro inhibitory concentration against thrombin-induced platelet aggregation in human platelet-rich plasma in presence of thrombin at 0.20 IU/mL. The class given is functional. The method, boiled down: as §1
The species named for assay [4] is Homo sapiens. The assay is described as follows: In vitro inhibitory concentration against thrombin-induced platelet aggregation in human platelet-rich plasma in presence of thrombin at 0.25 IU/mL. The class given is functional. The method, boiled down:
as §1

The nature of assay [5]: Relative potency (REC) is the ratio of concentration of compound to the concentration of SFLLR-NH2 for producing equal relaxing effect on the isolated rat aortic rings. The class given is functional, Aorta.
The species named for assay [6] is Rattus norvegicus. The assay is described as follows: Maximal relaxing effect in isolated rat aortic rings without endothelium precontracted with 1 uM phenylephrine at 0.1-100 uM concentration; Range is 2.3-14%. The format is functional, Aorta. The method, boiled down: as §2
The species named for assay [7] is Rattus norvegicus. The assay is described as follows: Maximal relaxing effect in isolated rat aortic rings with endothelium precontracted with 1 uM phenylephrine at 0.1-100 uM concentration; Range is 1.3-42.7%. The format is functional, Aorta. The method, boiled down:
as §2

The species named for assay [8] is Rattus norvegicus. The assay is described as follows: Reduction of maximal relaxing response in isolated rat aortic rings precontracted with Nomega-nitro-L-arginine (L-NAME) at 0.1-100 uM concentration; Range is 17-18%. The class given is functional, Aorta. The method, boiled down: as §2
The species named for assay [9] is Rattus norvegicus. In words: Relaxing effect dependent on nitric oxide in isolated rat aortic rings at 0.1-100 uM compound concentration; Range is 0-25%. The class given is functional, Aorta. The method, boiled down:
as §2

For assay [10], the species on record is Rattus norvegicus. In words: Maximal relaxing effect in isolated rat aortic rings with endothelium precontracted with 1 uM phenylephrine at 0.1-100 uM concentration; Range is 1.8-40.7%. The format is functional, Aorta. The method, boiled down: as §2
The species named for assay [11] is Rattus norvegicus. In words: Contraction in isolated rat aortic rings without endothelium at 10-100 uM concentration; Range is 2-3%. The class given is functional, Aorta. The method, boiled down: as §2
The species entered for assay [12] is Rattus norvegicus. In words: Maximal relaxing effect of compound in isolated rat aortic rings precontracted phenylephrine at 100 uM concentration. The class given is functional, Aorta. The method, boiled down:
as §2

For assay [13], the species on record is Homo sapiens. In words: Inhibitory concentration against SFLLR-NH2 (2.5 uM) induced platelet aggregation in human platelet-rich plasma. The class given is functional, organism-based. The method, boiled down: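 Human PRP (2 × 10⁸ platelets/mL, healthy donors) stirred with compound, then aggregation triggered by SFLLR-NH₂ 2.5 µM instead of thrombin; optical aggregometry read-out.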

The structures appear in SMILES notation.

For the molecule `N=C(N)NCCCCCC(=O)NCC1CCN(C(=O)Cc2ccccc2)CC1`, the half-maximal inhibitory concentration (IC50) is more than 250 µM in the assay filed under Homo sapiens [1], 140 µM in the assay listed under Homo sapiens [3] and more than 250 µM in the assay filed under Homo sapiens [4]. In addition, the Max efficacy in the assay filed under Rattus norvegicus [2] is listed as 91.4%. The Relative potency in [5] is listed as 0.06.
On to `NC(N)=NCCCCCC(=O)NCC1CCN(C(=O)C(N)Cc2ccccc2)CC1` (stereo not given), for which the values for the IC50 in the assay filed under Homo sapiens [1], in the assay listed under Homo sapiens [3] and in the assay listed under Homo sapiens [4] were 870 µM, more than 1000 µM and more than 1000 µM, respectively. The Max efficacy in the assay filed under Rattus norvegicus [6] is given as 14%; in the assay filed under Rattus norvegicus [7], 42.7%. Moreover, the Reduction in the assay listed under Rattus norvegicus [8] came out at 18%. In addition, in assay [5], the Relative potency worked out at 13.6. In the assay listed under Rattus norvegicus [9], this molecule gave a Relaxation of 25%.
In the case of `NC(N)=NCCCCCC(=O)NC1CCN(C(=O)C(N)Cc2ccccc2)C1` (stereo not given), the half-maximal inhibitory concentration (IC50) in the assay filed under Homo sapiens [1] amounted to 390 µM; in the assay filed under Homo sapiens [3], 420 µM; in the assay filed under Homo sapiens [4], 340 µM. Further, the Max efficacy in the assay filed under Rattus norvegicus [10] worked out at 40.7%. Further, in the assay filed under Rattus norvegicus [11], the Contraction stood at 3%. In [5], the Relative potency was 24.
With `N=C(N)NCCCCCC(=O)NC1CCN(C(=O)Cc2ccccc2)C1` (stereo not given), the concentration for half-maximal inhibition (IC50) in the assay listed under Homo sapiens [1] was 210 µM; in the assay filed under Homo sapiens [3], 110 µM; in the assay filed under Homo sapiens [4], 120 µM. In the assay filed under Rattus norvegicus [12], the Max efficacy came to 37.5%. Moreover, the Relative potency in assay [5] is 17.3.
As to `NC(N)=NCCCCCC(=O)N1CCN(C(=O)C(N)Cc2ccccc2)CC1` (stereo not given), the IC50 was 240 µM in the assay filed under Homo sapiens [1], 120 µM in the assay filed under Homo sapiens [3], 90 µM in the assay filed under Homo sapiens [4] and 370 µM in the assay listed under Homo sapiens [13]. Also, the Relative potency in [5] was found to be 38.2.
For the molecule `N=C(N)NCCCCCC(=O)N1CCN(C(=O)Cc2ccccc2)CC1`, the IC50 in the assay filed under Homo sapiens [1] amounted to 440 µM; in the assay filed under Homo sapiens [3], 460 µM; in the assay listed under Homo sapiens [4], 510 µM; in the assay listed under Homo sapiens [13], 780 µM. Also, the Max efficacy in the assay listed under Rattus norvegicus [2] is 81%. Besides, in [5], the Relative potency is recorded as 0.19.

A word on the IC50: it is the concentration needed to halve the response being measured.

The values are drawn from ChEMBL document CHEMBL1148334, “Design and synthesis of novel biologically active thrombin receptor non-peptide mimetics based on the pharmacophoric cluster Phe/Arg/NH2 of the Ser42-Phe-Leu-Leu-Arg46 motif sequence: platelet aggregation and relaxant activities” (J Med Chem, 2004).
